The test system of one assay is HepG2. In words: Cytotoxicity against human HepG2 cells after 72 hrs by MTT assay. The following applies: HepG2, 72 h. It is filed as functional, cell-based. In short, it runs like this: (§1)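 Exponentially growing cells seeded at 1–8 × 10³ cells/well and left 24 h. Medium then replaced with medium holding compound in DMSO (final DMSO <0.1%), ten serial threefold dilutions, or DMSO alone. Triplicate wells, 72 h exposure. MTT added, 1 h at 37 °C, formazan dissolved in DMSO, A550 read. IC50 by non-linear regression; mean ± SD of at least three experiments.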
On the technique in general: Tetrazolium dyes change colour on reduction, which living cells bring about.

In a further assay the test system is Jurkat. In words: Cytotoxicity against human Jurkat cells after 72 hrs by XTT assay. It is filed as functional, cell-based. The essentials:
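Exponentially growing Jurkat cells (RPMI 1640, 10% heat-inactivated FBS, 1% P/S, 2 mM glutamine) seeded at 5.5 × 10³ cells/well. Exposed to ten serial threefold dilutions of compound or DMSO vehicle in medium, triplicate wells, 72 h. XTT labeling mixture then added for 4 h at 37 °C, A450 read. IC50 by non-linear regression; mean ± SD of at least three experiments.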

A further assay deals with HeLa. Briefly: Cytotoxicity against human HeLa cells after 72 hrs by MTT assay. Format: functional, cell-based. The essentials: as §1
In another assay the test system is HT-29. In words: Cytotoxicity against human HT-29 cells after 72 hrs by MTT assay. It is filed as functional, cell-based. Conditions: HT-29, 72 h. In short, it runs like this: as §1
The subject of assay [1] is PC-3. In words: Cytotoxicity against human PC3 cells after 72 hrs by MTT assay. It is filed as functional, cell-based. The following applies: PC-3, 72 h. The essentials:
as §1

In assay [2] the test system is BJ. In words: Cytotoxicity against human BJ cells after 72 hrs by MTT assay. Format: cell-based. In short, it runs like this:
as §1

In assay [3] the test system is PC-3. Briefly: Ratio of betulinic acid IC50 to compound IC50 for human PC3 cells. Format: functional.
The subject of assay [4] is BJ. Briefly: Selectivity ratio of IC50 for human BJ cells to IC50 for human PC3 cells.
Assay [5] concerns the target T1, DNA topoisomerase 1 (Homo sapiens) (UniProt P11387).
T1 sequence (whole entry): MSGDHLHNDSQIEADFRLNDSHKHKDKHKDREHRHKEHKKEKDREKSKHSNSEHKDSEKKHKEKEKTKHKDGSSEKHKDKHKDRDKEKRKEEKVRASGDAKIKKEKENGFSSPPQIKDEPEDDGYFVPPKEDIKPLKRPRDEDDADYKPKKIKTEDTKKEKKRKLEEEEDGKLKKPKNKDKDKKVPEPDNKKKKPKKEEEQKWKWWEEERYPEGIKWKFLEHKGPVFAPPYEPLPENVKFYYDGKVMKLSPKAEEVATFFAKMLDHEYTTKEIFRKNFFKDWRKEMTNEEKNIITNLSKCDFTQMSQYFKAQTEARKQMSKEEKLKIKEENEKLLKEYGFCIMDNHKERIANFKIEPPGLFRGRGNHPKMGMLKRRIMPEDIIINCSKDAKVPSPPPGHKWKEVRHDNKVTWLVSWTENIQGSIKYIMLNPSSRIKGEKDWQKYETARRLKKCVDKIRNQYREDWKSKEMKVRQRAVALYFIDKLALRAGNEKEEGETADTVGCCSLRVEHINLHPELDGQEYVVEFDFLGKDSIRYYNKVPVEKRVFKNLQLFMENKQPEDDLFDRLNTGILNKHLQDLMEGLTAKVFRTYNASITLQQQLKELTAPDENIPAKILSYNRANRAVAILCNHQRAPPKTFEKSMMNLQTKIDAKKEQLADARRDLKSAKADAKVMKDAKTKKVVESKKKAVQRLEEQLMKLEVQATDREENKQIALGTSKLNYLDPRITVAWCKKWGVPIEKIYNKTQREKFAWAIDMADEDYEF
Briefly: Inhibition of DNA topoisomerase 1-mediated relaxation of supercoiled plasmid DNA at 100 uM after 3 hrs by gel electrophoresis. The following applies: in the assay text read “after 30 mins” for “after 3 hrs”. The essentials: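 Topoisomerase I kit assay. Compound at 100 µM final with 0.5% DMSO. Started with 5 U topo I, run 30 min at 37 °C, stopped with 1% SDS. Products resolved on 1% agarose in TAE at 80 V for 3 h, ethidium-stained. Inhibition scored 0 to 3+.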

From ChEMBL document CHEMBL1165980, “Synthesis and structure-activity relationship study of novel cytotoxic carbamate and N-acylheterocyclic bearing derivatives of betulin and betulinic acid” (Bioorg Med Chem, 2010) come the findings set out here.

SMILES strings stand for the structures. Active and inactive are the calls of the source. The rule behind the calls is not given here.

By IC50 is commonly meant the midpoint of a concentration-inhibition curve. Low readings indicate greater potency in that assay, high ones weaker potency in that assay. On to `C=C(C)[C@@H]1CC[C@]2(C(=O)n3cncn3)CC[C@]3(C)[C@H](CC[C@@H]4[C@@]5(C)C=C(O)C(=O)C(C)(C)[C@@H]5CC[C@]43C)[C@@H]12`, for which the IC50 with HepG2 came to 7.4 µM; with Jurkat, 10.5 µM; with HeLa, 5.4 µM; in the assay with HT-29, 3.3 µM; with PC-3 [1] it was 1.8 µM; with BJ [2], 27.9 µM. In addition, the figures for the “Ratio IC50” value in the assay with PC-3 [3] and with BJ [4] were 12 and 15, respectively. Further, the inhibition result in assay [5] was “Active”.
